Calls of active or inactive are those of the source. No cut-off for these calls is given here.
How the values were obtained:
[1] = Chemical chaperone activity assessed as suppression of alpha-lactalbumin-bovine serum albumin aggregation at 0.3 mM by turbidity assay; format: physicochemical; conditions: 300 µM
Procedure, shortened: (§1)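 Reduced alpha-lactalbumin (r-LA) was made by incubating LA with 5 mM dithiothreitol and 2.5 mM EDTA for 30 min at 25 °C. Aggregation was started at 37 °C by adding denatured bovine serum albumin, with DMSO vehicle or compound present. Turbidity was read as optical density at 488 nm and expressed relative to the matching controls. Values are means ± SE of four independent experiments.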

SH-SY5Y = assay: Protection against ER stress-induced human SH-SY5Y cell damage assessed as cell viability at 0.1 mM after 48 hrs by crystal violet assay; format: functional, cell-based
Procedure, shortened: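 Human neuroblastoma SH-SY5Y cells stably expressing Pael-R–FLAG were incubated with or without compound at 0.1, 0.5 or 1.0 mM for 48 h. Viability was determined by crystal violet assay. Values are means ± SE of three independent experiments.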

[2] = Chemical chaperone activity assessed as suppression of alpha-lactalbumin-bovine serum albumin aggregation at 3 mM by turbidity assay; format: physicochemical; conditions: 3000 µM; procedure, shortened: as §1

| Activity [1] | Activity [2] | SMILES | Activity (SH-SY5Y) |
| --- | --- | --- | --- |
| Active | – | COc1ccc(CCCCC(=O)O)c2ccccc12 | Active |
| – | Active | O=C(O)CCCc1ccccc1 | Active |
| Active | – | COc1ccc2ccccc2c1CC/C=C/C(=O)O | Active |
| Active | – | COc1ccc2cc(CCC(=O)O)ccc2c1 | Active |
| Active | – | COc1ccc(CCC(=O)O)c2ccccc12 | Active |
| Active | – | COc1ccc2ccccc2c1/C=C/C(=O)O | Active |
| Active | – | COc1ccc2cc(/C=C/C(=O)O)ccc2c1 | Active |
| Active | – | COc1ccc2ccccc2c1CCC(=O)O | Active |
| Active | – | COc1ccc2cc(CC/C=C/C(=O)O)ccc2c1 | Active |
| Active | – | COc1ccc(/C=C/C(=O)O)c2ccccc12 | Active |
| Active | – | COc1ccc2ccccc2c1CCCCC(=O)O | Active |
| Active | – | COc1ccc2cc(CCCCC(=O)O)ccc2c1 | Active |

Reference: ChEMBL document CHEMBL3392956, “Evaluation of synthetic naphthalene derivatives as novel chemical chaperones that mimic 4-phenylbutyric acid” (Bioorg Med Chem Lett, 2015)
